Here are results for six molecules from ChEMBL document CHEMBL4020828, “Design and Syntheses of Highly Potent Teixobactin Analogues against Staphylococcus aureus, Methicillin-Resistant Staphylococcus aureus (MRSA), and Vancomycin-Resistant Enterococci (VRE) in Vitro and in Vivo” (J Med Chem, 2018).

The test system of assay [1] is Staphylococcus aureus. In words: Antibacterial activity against methicillin-resistant Staphylococcus aureus after 24 hrs. The class given is functional.
Assay [2] deals with Staphylococcus aureus. In words: Antibacterial activity against methicillin-sensitive Staphylococcus aureus after 24 hrs. The format is functional.
For assay [3], the system named is Staphylococcus epidermidis. In words: Antibacterial activity against Staphylococcus epidermidis. The format is functional.
The subject of assay [4] is Staphylococcus aureus. In words: Antibacterial activity against methicillin-sensitive Staphylococcus aureus. The class given is functional.
For assay [5], the system named is Staphylococcus aureus. The assay can be described thus: Antibacterial activity against methicillin-resistant Staphylococcus aureus USA300. The format is functional.
Assay [6] concerns Staphylococcus saprophyticus. The assay can be described thus: Antibacterial activity against Staphylococcus saprophyticus ATCC 49907 after 24 hrs. The class given is functional. As to conditions: ATCC 49907, 24 h.
Assay [7] relates to Bacillus subtilis (Bacillus subtilis). The assay can be described thus: Antibacterial activity against Bacillus subtilis ATCC 6633 after 24 hrs. Particulars: ATCC 6633, 24 h.
For assay [8], the system named is Enterococcus faecalis. In words: Antibacterial activity against vancomycin-resistant Enterococcus faecalis isolate 1008 after 24 hrs. As to conditions: isolate 1008, 24 h. The class given is functional.
Assay [9] has as its system Staphylococcus saprophyticus. The assay can be described thus: Antibacterial activity against Staphylococcus saprophyticus ATCC 15305 after 24 hrs. Particulars: ATCC 15305, 24 h. The format is functional.
The subject of assay [10] is Staphylococcus epidermidis. The assay can be described thus: Antibacterial activity against Staphylococcus epidermidis 12228 after 24 hrs. The format is functional. Particulars: Staphylococcus epidermidis, 12228, 24 h.
The test system of assay [11] is Enterococcus faecalis. The assay can be described thus: Antibacterial activity against vancomycin-resistant Enterococcus faecalis isolate 1002 after 24 hrs. The format is functional. Particulars: isolate 1002, 24 h.
Assay [12] concerns Staphylococcus aureus. In words: Antibacterial activity against methicillin-resistant Staphylococcus aureus isolate 21455 after 24 hrs. Particulars: isolate 21455, 24 h. The class given is functional.
The test system of another assay is Bacillus cereus. In words: Antibacterial activity against Bacillus cereus ATCC 11788 after 24 hrs. The class given is functional. Particulars: ATCC 11788, 24 h.
The test system of assay [13] is Enterococcus faecalis. The assay can be described thus: Antibacterial activity against vancomycin-resistant Enterococcus faecalis isolate 1004 after 24 hrs. The format is functional. As to conditions: isolate 1004, 24 h.
Assay [14] deals with Staphylococcus saprophyticus. The assay can be described thus: Antibacterial activity against Staphylococcus saprophyticus ATCC 49453 after 24 hrs. The format is functional. Particulars: ATCC 49453, 24 h.
Assay [15] deals with Staphylococcus saprophyticus. The assay can be described thus: Antibacterial activity against Staphylococcus saprophyticus ATCC BAA 750 after 24 hrs. Particulars: ATCC BAA 750, 24 h. The class given is functional.
The subject of assay [16] is Staphylococcus aureus. The assay can be described thus: Antibacterial activity against methicillin-resistant Staphylococcus aureus ATCC 700699 after 24 hrs. The format is functional. As to conditions: ATCC 700699, 24 h.
The test system of assay [17] is Staphylococcus aureus. The assay can be described thus: Antibacterial activity against methicillin-resistant Staphylococcus aureus ATCC 33591 after 24 hrs. The class given is functional. Particulars: ATCC 33591, 24 h.
In assay [18] the test system is Staphylococcus aureus. In words: Antibacterial activity against Staphylococcus aureus 4299 after 24 hrs. The class given is functional. As to conditions: Staphylococcus aureus, 4299, 24 h.
Assay [19] has as its system Staphylococcus aureus. The assay can be described thus: Antibacterial activity against Staphylococcus aureus ATCC 29213 after 24 hrs. The format is functional. Particulars: ATCC 29213, 24 h.
The subject of assay [20] is Enterococcus faecalis. In words: Antibacterial activity against vancomycin-resistant Enterococcus faecalis ATCC 700802 after 24 hrs. As to conditions: ATCC 700802, 24 h. The format is functional.
In assay [21] the test system is Enterococcus faecalis. The assay can be described thus: Antibacterial activity against vancomycin-resistant Enterococcus faecalis ATCC 29212 after 24 hrs. Particulars: ATCC 29212, 24 h. The format is functional.
The test system of assay [22] is Staphylococcus aureus. In words: Antibacterial activity against methicillin-resistant Staphylococcus aureus isolate 1003 after 24 hrs. The format is functional. As to conditions: isolate 1003, 24 h.
The subject of assay [23] is Staphylococcus aureus. The assay can be described thus: Antibacterial activity against methicillin-resistant Staphylococcus aureus isolate 42412 after 24 hrs. The class given is functional. As to conditions: isolate 42412, 24 h.
For assay [24], the system named is Enterococcus faecalis. In words: Antibacterial activity against vancomycin-resistant Enterococcus faecalis isolate 1001 after 24 hrs. The format is functional. As to conditions: isolate 1001, 24 h.
The subject of assay [25] is Staphylococcus aureus. The assay can be described thus: Antibacterial activity against methicillin-resistant Staphylococcus aureus. The class given is functional.
The subject of assay [26] is Staphylococcus aureus. The assay can be described thus: Antibacterial activity against Staphylococcus aureus ATCC 29213 infected in C57BL6 mouse cornea assessed as decrease in conjunctival chemosis at 0.3% administered tropically 2 times on day 1, 4 times on day 2 and 2 times on day 3 starting from 6 hrs post infection measured 48 hrs post last dose by slit-lamp photography. The class given is functional. Put shortly: (§1)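 Mouse corneal epithelium scratched with a scalpel, then infected with 15 µl of 6×10⁶ CFU/ml S. aureus ATCC 29213. From 6 h p.i., 15 µl of PBS vehicle, 0.3% w/v peptide in PBS or 0.3% moxifloxacin was applied, 8 doses total. Outcomes were slit-lamp examination, AS-OCT corneal thickness and CFU counts of harvested corneas (mean log₁₀ CFU/tissue ± SEM).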

In assay [27] the test system is Staphylococcus aureus. The assay can be described thus: Antibacterial activity against Staphylococcus aureus ATCC 29213 infected in C57BL6 mouse cornea assessed as mean corneal thickness at 0.3% administered tropically 2 times on day 1, 4 times on day 2 and 2 times on day 3 starting from 6 hrs post infection measured 48 hrs post last dose by AS-OCT method (reference value: 186.2 +/- 17.5 micrometer). The format is functional. Put shortly: as §1

In assay [28] the test system is Staphylococcus aureus. The assay can be described thus: Antibacterial activity against Staphylococcus aureus ATCC 29213 infected in C57BL6 mouse cornea assessed as decrease in log bacterial load/tissue at 0.3% administered tropically 2 times on day 1, 4 times on day 2 and 2 times on day 3 starting from 6 hrs post infection measured 48 hrs post last dose. The class given is functional. Put shortly: as §1

The subject of assay [29] is Staphylococcus aureus. In words: Antibacterial activity against Staphylococcus aureus ATCC 29213 infected in C57BL6 mouse cornea assessed as mean corneal thickness at 0.3% administered tropically 2 times on day 1, 4 times on day 2 and 2 times on day 3 starting from 6 hrs post infection measured 24 hrs post last dose by AS-OCT method (reference value: 151.7 +/- 12.7 micrometer). The format is functional. In short, it runs like this: as §1

Assay [30] deals with Staphylococcus aureus. In words: Antibacterial activity against Staphylococcus aureus ATCC 29213 infected in C57BL6 mouse cornea assessed as decrease in corneal infiltrates at 0.3% administered tropically 2 times on day 1, 4 times on day 2 and 2 times on day 3 starting from 6 hrs post infection measured 48 hrs post last dose by slit-lamp photography. The format is functional. Put shortly:
as §1

Values after ≈ are worked out from the molar mass of the structure shown. Active and inactive are the calls of the source. The rule behind the calls is not given here. Where only a bound is given, the exact number is not on record here.

For `CCC(C)[C@@H]1NC(=O)[C@H](C)NC(=O)[C@H](NC(=O)[C@H](CO)NC(=O)[C@@H](NC(=O)[C@H](NC(=O)[C@@H](CCC(N)=O)NC(=O)[C@H](CO)NC(=O)[C@@H](NC(=O)[C@@H](Cc2ccccc2)NC)[C@@H](C)CC)[C@H](C)CC)[C@@H](C)CC)[C@H](C)OC(=O)[C@H]([C@@H](C)CC)NC1=O` (stereo not given in full), the MIC – broadly, the least concentration at which growth counts as inhibited – with Staphylococcus aureus [1] was determined as 0.25 µg/mL (≈ 0.208 µM); in the assay with Staphylococcus aureus [2] it was 0.063 µg/mL (≈ 0.0524 µM).

As to `CC[C@@H](C)[C@@H](NC(=O)[C@@H](CCC(N)=O)NC(=O)[C@H](CO)NC(=O)[C@@H](NC(=O)[C@@H](Cc1ccccc1)NC)[C@@H](C)CC)C(=O)N[C@H](C(=O)N[C@@H](CO)C(=O)N[C@H]1C(=O)N[C@@H](C)C(=O)N[C@@H](CCCCNC(=N)N)C(=O)N[C@@H]([C@@H](C)CC)C(=O)O[C@H]1C)[C@@H](C)CC`, the MIC came out at 1 µg/mL (≈ 0.795 µM) in assay [3], 1 µg/mL (≈ 0.795 µM) against Staphylococcus aureus [4] and 2 µg/mL (≈ 1.59 µM) in the assay on Staphylococcus aureus [5].

For the molecule `CC[C@@H](C)[C@@H](NC(=O)[C@@H](CCC(N)=O)NC(=O)[C@H](CCCNC(=N)N)NC(=O)[C@@H](NC(=O)[C@@H](Cc1ccccc1)NC)[C@@H](C)CC)C(=O)N[C@H](C(=O)N[C@@H](CO)C(=O)N[C@H]1C(=O)N[C@@H](C)C(=O)N[C@@H]([C@@H](C)CC)C(=O)N[C@@H]([C@@H](C)CC)C(=O)O[C@H]1C)[C@@H](C)CC`, the MIC was < 0.0625 µg/mL in assay [6]; < 0.0625 µg/mL in assay [7]; 1 µg/mL (≈ 0.787 µM) in the assay on Enterococcus faecalis [8]; < 0.0625 µg/mL in [9]; < 0.0625 µg/mL in [10]; 1 µg/mL (≈ 0.787 µM) against Enterococcus faecalis [11]. Also, the MIC in the assay with Staphylococcus aureus [12] is 0.25 µg/mL (≈ 0.197 µM); against Bacillus cereus, 0.125 µg/mL (≈ 0.0984 µM); in the assay on Enterococcus faecalis [13] it was 1 µg/mL (≈ 0.787 µM); in assay [14] it was < 0.0625 µg/mL; in assay [15] it was < 0.0625 µg/mL; against Staphylococcus aureus [16] it was 1 µg/mL (≈ 0.787 µM). The MIC with Staphylococcus aureus [17] stood at 0.25 µg/mL (≈ 0.197 µM); in the assay on Staphylococcus aureus [18], 0.125 µg/mL (≈ 0.0984 µM); against Staphylococcus aureus [19], 0.5 µg/mL (≈ 0.394 µM); in the assay on Enterococcus faecalis [20], 1 µg/mL (≈ 0.787 µM); against Enterococcus faecalis [21], 1 µg/mL (≈ 0.787 µM); against Staphylococcus aureus [22], 0.125 µg/mL (≈ 0.0984 µM). In addition, the MIC in the assay with Staphylococcus aureus [23] was 0.125 µg/mL (≈ 0.0984 µM); against Enterococcus faecalis [24], 1 µg/mL (≈ 0.787 µM).

Turning to `CC[C@@H](C)[C@@H](NC(=O)[C@@H](CCC(N)=O)NC(=O)[C@H](CO)NC(=O)[C@@H](NC(=O)[C@@H](Cc1ccccc1)NC)[C@@H](C)CC)C(=O)N[C@H](C(=O)N[C@@H](CO)C(=O)N[C@H]1C(=O)N[C@@H](C)C(=O)N[C@@H](CCCCN)C(=O)N[C@@H]([C@@H](C)CC)C(=O)O[C@H]1C)[C@@H](C)CC`, the figures for the MIC (in assay [3]; with Staphylococcus aureus [25]) were 0.5 to 1 µg/mL (≈ 0.411 to 0.822 µM) and 1 µg/mL (≈ 0.822 µM), respectively.

On to `CC[C@@H](C)[C@@H](NC(=O)[C@@H](CCC(N)=O)NC(=O)[C@H](CO)NC(=O)[C@@H](NC(=O)[C@@H](Cc1ccccc1)NC)[C@@H](C)CC)C(=O)N[C@H](C(=O)N[C@@H](CO)C(=O)N[C@H]1C(=O)N[C@@H](C)C(=O)N[C@@H](CC(C)C)C(=O)N[C@@H]([C@@H](C)CC)C(=O)O[C@H]1C)[C@@H](C)CC`, for which the MIC is 0.25 µg/mL (≈ 0.208 µM) with Staphylococcus aureus [1]; < 0.0625 µg/mL against Staphylococcus aureus [12]; 0.25 µg/mL (≈ 0.208 µM) in the assay on Staphylococcus aureus [16]; 0.25 µg/mL (≈ 0.208 µM) in the assay on Staphylococcus aureus [17]; 0.25 µg/mL (≈ 0.208 µM) in the assay on Enterococcus faecalis [20]; 0.063 µg/mL (≈ 0.0524 µM) against Staphylococcus aureus [2]. Also, the results for the MIC in the assay with Enterococcus faecalis [21] and with Staphylococcus aureus [23] were 0.25 µg/mL (≈ 0.208 µM) and < 0.0625 µg/mL, respectively.

Turning to `COc1c(N2C[C@@H]3CCCN[C@@H]3C2)c(F)cc2c(=O)c(C(=O)O)cn(C3CC3)c12` [MOXIFLOXACIN], the result in the assay on Staphylococcus aureus [26] and in the assay on Staphylococcus aureus [30] was Active. The Activity in the assay with Staphylococcus aureus [27] worked out at 140.3 um; in the assay with Staphylococcus aureus [28] it was 3.7 log10CFU; in the assay on Staphylococcus aureus [29], 124.2 um.
